Measured values: ChEMBL document CHEMBL3758148, “4-Phenylpyridin-2-one Derivatives: A Novel Class of Positive Allosteric Modulator of the M1 Muscarinic Acetylcholine Receptor” (J Med Chem, 2016)
The source made the active and inactive calls. No cut-off for these calls is given here.

Experiments:
[1] = molecular target: T1, Muscarinic acetylcholine receptor M1 (Homo sapiens) (UniProt P11229); experiment: Displacement of [3H]NMS from human muscarinic M1 receptor expressed in CHO Flp-In cells after 1 hr by microbeta liquid scintillation counting-based radioligand binding assay; type: cell-based
T1 sequence (whole entry): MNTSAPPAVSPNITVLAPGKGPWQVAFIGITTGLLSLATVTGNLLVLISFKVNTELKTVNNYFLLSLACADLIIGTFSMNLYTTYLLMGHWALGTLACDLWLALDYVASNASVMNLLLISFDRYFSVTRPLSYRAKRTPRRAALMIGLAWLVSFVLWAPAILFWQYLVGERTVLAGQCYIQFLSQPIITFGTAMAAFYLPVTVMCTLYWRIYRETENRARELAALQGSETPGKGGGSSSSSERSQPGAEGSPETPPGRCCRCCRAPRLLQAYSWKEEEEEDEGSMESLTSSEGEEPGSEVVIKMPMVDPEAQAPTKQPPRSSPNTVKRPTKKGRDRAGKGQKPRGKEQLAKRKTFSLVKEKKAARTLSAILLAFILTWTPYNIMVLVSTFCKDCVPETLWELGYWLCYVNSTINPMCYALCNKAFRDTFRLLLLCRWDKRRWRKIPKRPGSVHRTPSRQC
In short: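 Intact adherent Flp-In CHO cells expressing hM1 (10⁴ cells/well), incubated with 0.2 nM [3H]NMS, varying ACh and modulator in HEPES-buffered saline pH 7.4 for 1 h at 37 °C. Washed with ice-cold 0.9% NaCl, then scintillation counted. Fitted to an allosteric ternary complex model with [3H]NMS KA 0.2 nM. Mean ± SEM, ≥3 experiments in duplicate.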

[2] = molecular target: T1, Muscarinic acetylcholine receptor M1 (Homo sapiens); experiment: Positive allosteric modulation of human muscarinic M1 receptor expressed in CHO Flp-In cells assessed as functional cooperativity with acetylcholine measured as IP1 accumulation upto 30 uM after 1 hr by HTRF method; type: cell-based
In short: (§1)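 Suspended Flp-In CHO cells stably expressing hM1, stimulated at 10⁶ cells/ml in HEPES buffer with 50 mM LiCl, pH 7.4, using increasing ACh with or without increasing modulator, 1 h at 37 °C, 5% CO2. IP1 read by HTRF (665/590 nm ratio). Curves fitted globally to the operational model of allosterism, with KB fixed from binding. Mean ± SEM, ≥3 experiments in duplicate.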

[3] = molecular target: T1, Muscarinic acetylcholine receptor M1 (Homo sapiens); experiment: Positive allosteric modulation of human muscarinic M1 receptor expressed in CHO Flp-In cells assessed as functional cooperativity with acetylcholine measured as IP1 accumulation after 1 hr by HTRF method; type: cell-based; in short: as §1
[4] = molecular target: T1, Muscarinic acetylcholine receptor M1 (Homo sapiens); experiment: Allosteric agonist activity at human muscarinic M1 receptor expressed in CHO Flp-In cells assessed as intrinsic activity measured as IP1 accumulation after 1 hr by HTRF method; type: functional, cell-based; in short: as §1
[5] = molecular target: T2, Muscarinic acetylcholine receptor M2 (Homo sapiens) (UniProt P08172); experiment: Displacement of [3H]NMS from human muscarinic M2 receptor expressed in CHO Flp-In cells up to 10 uM after 1 hr by microbeta liquid scintillation counting-based radioligand binding assay; type: cell-based
T2 sequence (whole entry): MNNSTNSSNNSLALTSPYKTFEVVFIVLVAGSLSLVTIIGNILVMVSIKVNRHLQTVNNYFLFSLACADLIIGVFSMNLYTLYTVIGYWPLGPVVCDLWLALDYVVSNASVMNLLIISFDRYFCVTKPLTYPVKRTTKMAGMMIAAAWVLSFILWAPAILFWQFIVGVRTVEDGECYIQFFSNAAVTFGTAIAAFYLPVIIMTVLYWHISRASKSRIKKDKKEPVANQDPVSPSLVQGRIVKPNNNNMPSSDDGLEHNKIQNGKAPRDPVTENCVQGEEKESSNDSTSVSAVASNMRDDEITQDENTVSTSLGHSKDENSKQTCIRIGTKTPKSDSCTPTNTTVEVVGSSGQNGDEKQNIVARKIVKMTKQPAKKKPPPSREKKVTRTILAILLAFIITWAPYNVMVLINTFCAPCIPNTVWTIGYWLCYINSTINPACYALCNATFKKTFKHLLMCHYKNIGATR
In short: (§2)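 Whole Flp-In CHO cells expressing hM2, hM3, hM4 or hM5 were incubated with [3H]NMS, ACh and modulator up to 10 μM in HEPES-buffered saline pH 7.4, 1 h at 37 °C. Bound radioactivity was counted by scintillation after two ice-cold saline washes.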

[6] = molecular target: Muscarinic acetylcholine receptor M3 (Homo sapiens) (UniProt P20309); experiment: Displacement of [3H]NMS from human muscarinic M3 receptor expressed in CHO Flp-In cells up to 10 uM after 1 hr by microbeta liquid scintillation counting-based radioligand binding assay; type: cell-based; in short: as §2
Muscarinic acetylcholine receptor M3 (Homo sapiens), sequence (P20309 whole entry, looked up): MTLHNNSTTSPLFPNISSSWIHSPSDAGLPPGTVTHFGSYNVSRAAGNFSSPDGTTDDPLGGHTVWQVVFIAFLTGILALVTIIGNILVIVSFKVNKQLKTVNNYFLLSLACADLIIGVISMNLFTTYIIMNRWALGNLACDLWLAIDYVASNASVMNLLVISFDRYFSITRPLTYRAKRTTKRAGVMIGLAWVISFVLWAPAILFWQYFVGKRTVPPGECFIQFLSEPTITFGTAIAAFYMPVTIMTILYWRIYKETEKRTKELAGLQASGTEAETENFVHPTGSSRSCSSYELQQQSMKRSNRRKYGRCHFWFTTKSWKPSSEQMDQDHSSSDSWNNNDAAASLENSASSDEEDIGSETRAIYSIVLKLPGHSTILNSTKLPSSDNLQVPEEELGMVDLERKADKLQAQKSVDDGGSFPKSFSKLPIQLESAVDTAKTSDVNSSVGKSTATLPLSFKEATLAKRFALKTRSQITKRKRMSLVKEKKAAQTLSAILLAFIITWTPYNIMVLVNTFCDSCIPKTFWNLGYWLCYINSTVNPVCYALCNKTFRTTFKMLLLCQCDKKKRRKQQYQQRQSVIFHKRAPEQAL

[7] = molecular target: T3, Muscarinic acetylcholine receptor M4 (Homo sapiens) (UniProt P08173); experiment: Displacement of [3H]NMS from human muscarinic M4 receptor expressed in CHO Flp-In cells up to 10 uM after 1 hr by microbeta liquid scintillation counting-based radioligand binding assay; type: cell-based; in short: as §2
T3 sequence (whole entry): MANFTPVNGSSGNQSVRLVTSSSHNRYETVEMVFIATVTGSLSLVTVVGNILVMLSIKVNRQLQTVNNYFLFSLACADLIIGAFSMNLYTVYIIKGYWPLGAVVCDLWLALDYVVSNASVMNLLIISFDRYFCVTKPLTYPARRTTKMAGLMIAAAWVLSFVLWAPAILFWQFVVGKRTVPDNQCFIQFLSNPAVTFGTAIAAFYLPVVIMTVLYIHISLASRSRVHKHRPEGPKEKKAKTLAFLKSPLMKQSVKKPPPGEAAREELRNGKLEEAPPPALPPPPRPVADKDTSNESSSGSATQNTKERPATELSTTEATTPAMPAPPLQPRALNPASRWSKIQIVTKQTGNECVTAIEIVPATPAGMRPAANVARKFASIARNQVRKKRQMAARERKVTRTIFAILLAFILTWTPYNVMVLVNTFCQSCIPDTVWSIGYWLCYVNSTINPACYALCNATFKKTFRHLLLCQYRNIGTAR

[8] = molecular target: T4, Muscarinic acetylcholine receptor M5 (Homo sapiens) (UniProt P08912); experiment: Displacement of [3H]NMS from human muscarinic M5 receptor expressed in CHO Flp-In cells up to 10 uM after 1 hr by microbeta liquid scintillation counting-based radioligand binding assay; type: cell-based; in short: as §2
T4 sequence (whole entry): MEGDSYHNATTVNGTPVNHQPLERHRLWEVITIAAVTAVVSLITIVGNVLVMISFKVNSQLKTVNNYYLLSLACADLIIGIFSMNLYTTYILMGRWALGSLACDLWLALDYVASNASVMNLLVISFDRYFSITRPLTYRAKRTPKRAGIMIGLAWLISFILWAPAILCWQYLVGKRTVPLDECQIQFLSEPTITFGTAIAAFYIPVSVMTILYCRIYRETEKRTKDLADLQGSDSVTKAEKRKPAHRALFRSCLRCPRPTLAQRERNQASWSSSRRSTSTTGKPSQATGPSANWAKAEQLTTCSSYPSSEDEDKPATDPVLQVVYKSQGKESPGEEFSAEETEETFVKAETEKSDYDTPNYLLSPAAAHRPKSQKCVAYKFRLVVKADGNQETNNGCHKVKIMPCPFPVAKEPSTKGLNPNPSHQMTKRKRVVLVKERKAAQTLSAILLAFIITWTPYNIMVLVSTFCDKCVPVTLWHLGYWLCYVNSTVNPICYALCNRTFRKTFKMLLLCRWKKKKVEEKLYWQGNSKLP

SMILES | Kb [1] [µM] | pKb [1] | Activity [2] | log(activity) [3] | Intrinsic activity [4] | log(IA) [4] | Activity [5] | Activity [6] | Activity [7] | Activity [8]
O=c1cc(-c2ccccc2O)ccn1[C@H]1CCCC[C@@H]1O (racemic) | 79 | 4.1 | inactive | – | – | – | – | – | – | –
Nc1ccccc1-c1ccn([C@H]2CCCC[C@@H]2O)c(=O)c1 (racemic) | – | 3.86 | inactive | – | – | – | – | – | – | –
COc1ccccc1COc1ccccc1-c1ccn([C@H]2CCCC[C@@H]2O)c(=O)c1 (racemic) | 30 | 4.53 | inactive | – | – | – | – | – | – | –
O=c1cc(-c2ccccc2OCc2ccc(Br)cc2F)ccn1[C@H]1CCCC[C@@H]1O (racemic) | 18 | 4.75 | inactive | – | – | – | – | – | – | –
Cn1cc(-c2ccc(COc3ccccc3-c3ccn([C@H]4CCCC[C@@H]4O)c(=O)c3)cc2)cn1 (racemic) | 43 | 4.37 | – | 2.3 | 0.21 | -0.68 | inactive | inactive | inactive | inactive
O=c1cc(-c2ccccc2OCc2ccc(-c3cnn(Cc4ccccc4)c3)cc2)ccn1[C@H]1CCCC[C@@H]1O (racemic) | 21 | 4.68 | inactive | – | – | – | – | – | – | –
O=c1cc(-c2ccccc2OCc2ccc(Br)cc2)ccn1[C@H]1CCCC[C@@H]1O (racemic) | 58 | 4.24 | inactive | – | – | – | – | – | – | –
O=c1cc(-c2ccccc2NCc2ccc(-c3ccncc3)cc2)ccn1[C@H]1CCCC[C@@H]1O (racemic) | 9.3 | 5.03 | inactive | – | – | – | – | – | – | –
O=c1cc(-c2ccccc2NCc2ccc(-c3ccccc3)cc2)ccn1[C@H]1CCCC[C@@H]1O (racemic) | 69 | 4.16 | inactive | – | – | – | – | – | – | –
O=c1cc(-c2ccccc2OCc2ccccc2C(F)(F)F)ccn1[C@H]1CCCC[C@@H]1O (racemic) | 33 | 4.48 | inactive | – | – | – | – | – | – | –
O=c1cc(-c2ccccc2OCc2ccc(-c3cnn(CC4CCCCC4)c3)cc2)ccn1[C@H]1CCCC[C@@H]1O (racemic) | 30 | 4.52 | inactive | – | – | – | – | – | – | –
COc1ccc(Cn2cc(C(=O)O)c(=O)c3ccccc32)cc1 | – | – | – | 1.84 | 0.22 | -0.6 | inactive | inactive | inactive | inactive
O=c1cc(-c2ccccc2OCc2ccc(Oc3ccccc3)cc2)ccn1[C@H]1CCCC[C@@H]1O (racemic) | 19 | 4.71 | inactive | – | – | – | – | – | – | –
N#Cc1ccc(COc2ccccc2-c2ccn([C@H]3CCCC[C@@H]3O)c(=O)c2)cc1 (racemic) | 14 | 4.85 | – | 0.49 | 0.19 | -0.73 | – | – | – | –
O=c1cc(-c2ccccc2NCc2ccc(Br)cc2)ccn1[C@H]1CCCC[C@@H]1O (racemic) | 45 | 4.35 | inactive | – | – | – | – | – | – | –
O=c1cc(-c2ccccc2OCc2ccccc2F)ccn1[C@H]1CCCC[C@@H]1O (racemic) | 30 | 4.52 | – | 0.62 | 0.44 | -0.36 | – | – | – | –
O=c1cc(-c2ccccc2OCc2ccc(-c3nccs3)cc2)ccn1[C@H]1CCCC[C@@H]1O (racemic) | 11 | 4.96 | – | 0.8 | 0.45 | -0.35 | – | – | – | –
N#Cc1ccccc1COc1ccccc1-c1ccn([C@H]2CCCC[C@@H]2O)c(=O)c1 (racemic) | 42 | 4.38 | inactive | – | – | – | – | – | – | –
O=c1cc(-c2ccccc2OCc2ccc(-c3cn[nH]c3)cc2)ccn1[C@H]1CCCC[C@@H]1O (racemic) | 28 | 4.56 | – | 0.68 | 1.1 | 0.04 | – | – | – | –
O=c1cc(-c2ccccc2OCc2ccc(-c3ccncc3)cc2)ccn1[C@H]1CCCC[C@@H]1O (racemic) | 11 | 4.95 | – | 1.01 | 0.43 | -0.37 | – | – | – | –
O=c1cc(-c2ccccc2OCc2ccc(-c3cnn(CCO)c3)cc2)ccn1[C@H]1CCCC[C@@H]1O (racemic) | 37 | 4.43 | – | 2.49 | 0.77 | -0.11 | – | – | – | –
O=c1cc(-c2ccccc2OCc2ccc(-c3ccccc3)cc2)ccn1[C@H]1CCCC[C@@H]1O (racemic) | 10 | 4.99 | – | 1.09 | 1.38 | 0.14 | – | – | – | –
